Assay results taken from PMC8592288 (Bioorganic chemistry, 2021).

How the values were obtained:
[1] = tested on: RAW264.7; assay: Griess assay, NO in IFNγ/LPS-activated RAW264.7 macrophages; format: cell-based, mouse; conditions: INFγ/LPS activated RAW264.7; 1,25(OH)2D3 20 nM, CTA 5 and 20 μM; 24-hour treatment
[2] = tested on: IL-1β; assay: HTRF IL1β cytokine assay, supernatant of activated RAW264.7 macrophages; format: cell-based, mouse; conditions: INFγ/LPS activated RAW264.7; 1,25(OH)2D3 20 nM, CTA 20 μM
[3] = molecular target: hFXR (Homo sapiens, UniProt Q96RI1); assay: FXR transcription assay, BSEP-luciferase in HeLa cells; format: cell-based; conditions: 24 h
Chain of hFXR (Q96RI1 whole entry): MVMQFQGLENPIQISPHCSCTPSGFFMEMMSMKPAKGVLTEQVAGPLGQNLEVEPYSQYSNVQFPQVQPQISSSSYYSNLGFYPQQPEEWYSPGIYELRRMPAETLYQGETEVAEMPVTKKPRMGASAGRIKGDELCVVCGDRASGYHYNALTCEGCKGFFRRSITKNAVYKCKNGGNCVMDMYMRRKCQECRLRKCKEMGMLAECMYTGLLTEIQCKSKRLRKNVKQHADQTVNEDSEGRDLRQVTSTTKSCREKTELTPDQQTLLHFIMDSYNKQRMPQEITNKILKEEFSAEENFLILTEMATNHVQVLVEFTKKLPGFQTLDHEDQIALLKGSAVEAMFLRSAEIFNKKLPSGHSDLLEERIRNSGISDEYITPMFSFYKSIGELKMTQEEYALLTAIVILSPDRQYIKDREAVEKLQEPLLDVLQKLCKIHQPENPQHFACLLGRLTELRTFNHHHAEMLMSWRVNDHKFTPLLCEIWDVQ
Chain of hFXR (P19793 whole entry partner): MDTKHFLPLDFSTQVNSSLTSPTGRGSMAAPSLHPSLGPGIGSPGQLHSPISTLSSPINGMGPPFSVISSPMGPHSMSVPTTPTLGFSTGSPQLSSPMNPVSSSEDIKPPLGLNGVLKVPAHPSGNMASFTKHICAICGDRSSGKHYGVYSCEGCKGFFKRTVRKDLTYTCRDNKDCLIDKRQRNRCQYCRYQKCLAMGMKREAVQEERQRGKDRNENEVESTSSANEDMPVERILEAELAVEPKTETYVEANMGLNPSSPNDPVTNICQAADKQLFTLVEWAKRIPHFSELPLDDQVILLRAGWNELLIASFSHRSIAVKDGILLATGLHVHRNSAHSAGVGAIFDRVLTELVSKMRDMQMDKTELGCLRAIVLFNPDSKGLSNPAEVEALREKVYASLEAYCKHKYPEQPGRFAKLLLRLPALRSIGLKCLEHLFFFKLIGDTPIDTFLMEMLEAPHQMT
Method in brief: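 HeLa cells grown in DMEM high glucose with 10% FCS, seeded at 8000 cells/well 24 h before transfection, then switched to 0.5% charcoal-stripped FCS. Calcium phosphate co-transfection with pcDNA3-hFXR, pSG5-hRXR, a BSEP promoter-luciferase (pGL3basic) reporter and pRL-SV40. Test compound added in 0.1% DMSO in phenol red-free medium for 24 h. Dual-Glo luciferase read-out. Controls: 0.1% DMSO and 1 μM GW4064. Triplicates, four independent repeats.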

[4] = tested on: CYP24A1; conditions: at 7.5 μM; cited from earlier work
[5] = tested on: CYP24A1; assay: RT-PCR of VDR target gene CYP24A1 in Caco2 cells; format: cell-based, human
[6] = molecular target: RXRα-LBD (Homo sapiens, UniProt P19793); assay: Fluorescence polarization coactivator binding assay; format: biochemical
Chain of RXRα-LBD (P19793 227-458 limits assumed): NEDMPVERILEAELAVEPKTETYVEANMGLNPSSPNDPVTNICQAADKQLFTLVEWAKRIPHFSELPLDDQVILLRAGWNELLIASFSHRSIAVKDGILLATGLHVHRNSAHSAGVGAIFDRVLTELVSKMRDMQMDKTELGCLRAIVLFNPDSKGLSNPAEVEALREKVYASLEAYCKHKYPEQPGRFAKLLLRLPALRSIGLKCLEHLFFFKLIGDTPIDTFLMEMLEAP
Method in brief: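 RXRα-LBD (1 μM) combined with Texas Red-SRC2–3 peptide (7 nM) and bexarotene (2 μM). Incubated 3 h at room temperature; polarization detected at 595/615 nm. Two independent experiments, each in quadruplicate.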

[7] = molecular target: LXR α (Homo sapiens, UniProt Q13133); assay: Gal4 hybrid reporter transcription assay in HEK293T cells; format: cell-based; conditions: 1 μM CTA, 16 h
Chain of LXR α (Q13133 209-447 limits assumed): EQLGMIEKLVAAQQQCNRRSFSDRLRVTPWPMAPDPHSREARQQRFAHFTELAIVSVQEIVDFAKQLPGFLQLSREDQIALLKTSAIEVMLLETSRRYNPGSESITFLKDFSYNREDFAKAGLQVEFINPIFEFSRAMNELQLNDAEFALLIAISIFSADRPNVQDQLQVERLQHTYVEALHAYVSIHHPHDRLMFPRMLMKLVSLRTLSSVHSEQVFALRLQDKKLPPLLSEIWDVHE
Method in brief: (§1)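 HEK293T cells transfected using Lipofectamine LTX with pFR-Luc, pRL-SV40 and pFA-CMV plasmids encoding Gal4 fusions of the human receptor LBDs. Cells then held 16 h in OptiMEM with penicillin/streptomycin, 1 μM test compound and 0.1% DMSO. Dual-Glo luciferase read-out. Controls: 0.1% DMSO, and 1 μM TO901317 or 1 μM tretinoin as reference agonists. Duplicates, four independent repeats.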

[8] = molecular target: PPARγ-LBD (Homo sapiens, UniProt P37231); assay: Fluorescence polarization coactivator binding assay; format: biochemical
Chain of PPARγ-LBD (P37231 238-503 limits assumed, species assumed): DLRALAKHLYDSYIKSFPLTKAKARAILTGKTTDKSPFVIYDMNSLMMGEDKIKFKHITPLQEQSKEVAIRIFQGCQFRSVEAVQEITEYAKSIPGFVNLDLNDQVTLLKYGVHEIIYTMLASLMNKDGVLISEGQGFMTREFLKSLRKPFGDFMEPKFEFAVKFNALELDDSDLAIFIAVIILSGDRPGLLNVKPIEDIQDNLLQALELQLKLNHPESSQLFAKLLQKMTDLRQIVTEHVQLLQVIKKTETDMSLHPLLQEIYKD
Method in brief: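 Mix of PPARγ-LBD (5 μM), Texas Red-labelled DRIP2 coactivator peptide (7 nM) and rosiglitazone (5 μM). Held 3 h at room temperature, then fluorescence polarization read at Ex/Em 595/615 nm. Two independent experiments in quadruplicate.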

[9] = molecular target: LXR β (Homo sapiens, UniProt P55055); assay: Gal4 hybrid reporter transcription assay in HEK293T cells; format: cell-based; conditions: 1 μM CTA, 16 h
Chain of LXR β (P55055 222-460 limits assumed): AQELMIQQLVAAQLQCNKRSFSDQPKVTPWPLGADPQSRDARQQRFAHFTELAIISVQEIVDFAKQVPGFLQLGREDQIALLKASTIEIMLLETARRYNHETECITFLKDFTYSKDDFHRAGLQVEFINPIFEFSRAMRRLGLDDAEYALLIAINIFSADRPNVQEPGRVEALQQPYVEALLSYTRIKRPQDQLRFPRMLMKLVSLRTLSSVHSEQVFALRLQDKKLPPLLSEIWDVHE
Method in brief: as §1

[10] = molecular target: RARα (Homo sapiens, UniProt P10276); assay: as above; format: cell-based; conditions: 1 μM CTA, 16 h
Chain of RARα (P10276 183-417 limits assumed): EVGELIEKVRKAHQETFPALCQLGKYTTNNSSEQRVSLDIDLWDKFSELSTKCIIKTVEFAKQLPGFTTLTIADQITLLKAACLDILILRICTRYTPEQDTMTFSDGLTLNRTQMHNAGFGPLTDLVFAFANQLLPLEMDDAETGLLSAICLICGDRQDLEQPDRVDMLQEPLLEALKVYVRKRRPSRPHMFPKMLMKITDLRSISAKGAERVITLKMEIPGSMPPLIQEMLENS
Method in brief: as §1

[11] = molecular target: GST-CAR-LBD (Homo sapiens, UniProt Q14994); assay: TR-FRET coactivator binding assay for CAR; format: biochemical; conditions: CTA at 10 or 50 μM
Chain of GST-CAR-LBD (Q14994 109-352 limits assumed): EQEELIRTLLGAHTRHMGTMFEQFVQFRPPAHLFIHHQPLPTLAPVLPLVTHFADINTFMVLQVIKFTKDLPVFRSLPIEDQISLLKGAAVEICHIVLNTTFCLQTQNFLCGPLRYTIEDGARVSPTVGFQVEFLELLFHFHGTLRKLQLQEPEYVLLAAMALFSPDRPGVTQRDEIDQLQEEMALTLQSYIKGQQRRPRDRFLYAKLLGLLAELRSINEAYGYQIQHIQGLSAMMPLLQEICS

[12] = molecular target: T1, VDR (Homo sapiens, UniProt P11473); assay: VDR-mediated transcription assay, CYP24A1-luciferase reporter in HEK293 cells; format: cell-based; conditions: HEK293, maximum reached before decrease due to toxicity
T1 sequence (P11473 1-427): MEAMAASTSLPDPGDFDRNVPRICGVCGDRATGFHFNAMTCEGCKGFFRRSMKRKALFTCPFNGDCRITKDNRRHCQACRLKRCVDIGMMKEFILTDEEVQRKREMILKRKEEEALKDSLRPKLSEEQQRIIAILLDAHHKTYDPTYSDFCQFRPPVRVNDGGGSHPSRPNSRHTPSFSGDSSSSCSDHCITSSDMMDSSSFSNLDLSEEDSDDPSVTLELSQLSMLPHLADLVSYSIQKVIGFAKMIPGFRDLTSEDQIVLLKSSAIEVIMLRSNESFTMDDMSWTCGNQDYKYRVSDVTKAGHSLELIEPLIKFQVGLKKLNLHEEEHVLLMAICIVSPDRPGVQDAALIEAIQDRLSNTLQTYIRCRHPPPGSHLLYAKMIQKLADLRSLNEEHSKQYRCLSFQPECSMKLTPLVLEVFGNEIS
Method in brief: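 HEK293 cells grown in DMEM high glucose with NEAA, 10 mM HEPES and 10% FBS. Transfected with VDR-CMV and CYP24A1 promoter-luciferase plasmids (Lipofectamine LTX/PLUS) for 16 h at 37 °C. Cells replated at 400,000 cells/mL onto Matrigel-treated 384-well plates for 4 h. […] Bright-Glo luminescence; n = 8; non-linear regression.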

[13] = tested on: ligand binding domain (LBD) of the VDR; conditions: two-hybrid assay; cited from earlier work
[14] = molecular target: GST-hPXR-LBD (Homo sapiens, UniProt O75469); assay: TR-FRET competition assay for PXR; format: binding; conditions: CTA at 10 or 50 μM
Chain of GST-hPXR-LBD (O75469 146-433 limits assumed): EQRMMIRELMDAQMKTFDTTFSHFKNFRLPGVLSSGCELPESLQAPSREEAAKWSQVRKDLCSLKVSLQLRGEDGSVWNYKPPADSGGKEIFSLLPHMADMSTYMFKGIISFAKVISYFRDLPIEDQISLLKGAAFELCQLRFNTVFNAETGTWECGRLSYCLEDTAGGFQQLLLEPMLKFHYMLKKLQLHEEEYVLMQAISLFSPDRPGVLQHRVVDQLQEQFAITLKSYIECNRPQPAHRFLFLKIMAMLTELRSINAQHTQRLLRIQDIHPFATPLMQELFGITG
Method in brief: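 TR-FRET competition in pH 7.5 buffer (50 mM Tris, 50 mM KCl, 20 mM MgCl2, 1 mM CHAPS, 0.1 mg/mL BSA, 0.05 mM DTT). Test compound added in DMSO (0.4% final); TO901317 as positive control. After 30 min, excitation 340 nm, ratio 520/490 nm ×10000. n = 8.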

[15] = tested on: iNOS; assay: RT-PCR of iNOS in IFNγ/LPS-activated RAW264.7 macrophages; format: cell-based, mouse; conditions: INFγ/LPS activated RAW264.7, CTA 5 and 20 μM
[16] = molecular target: AR-LBD (Homo sapiens, UniProt P10275); assay: Fluorescence polarization coactivator binding assay; format: biochemical
Chain of AR-LBD (P10275 669-900 limits assumed): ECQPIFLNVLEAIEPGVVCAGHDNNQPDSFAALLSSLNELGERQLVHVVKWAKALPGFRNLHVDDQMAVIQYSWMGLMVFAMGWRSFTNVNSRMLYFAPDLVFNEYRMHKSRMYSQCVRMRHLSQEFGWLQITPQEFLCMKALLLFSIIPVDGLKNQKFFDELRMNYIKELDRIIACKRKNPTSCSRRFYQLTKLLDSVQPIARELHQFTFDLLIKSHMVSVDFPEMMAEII
Method in brief: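 Coactivator recruitment read by fluorescence polarization. AR-LBD at 5 μM with 7 nM Texas Red-labelled SRC2–3 peptide and 100 nM dihydrotestosterone. Incubated 3 h at room temperature, then read at Ex/Em 595/615 nm. Two independent experiments, each in quadruplicate.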

[17] = tested on: RAW264.7 cells; assay: Cytotoxicity on RAW264.7 cells, CellTiter-Glo; format: cell-based, mouse; conditions: RAW264.7, concentrations up to 100 μM
[18] = molecular target: TRβ-LBD (Homo sapiens, UniProt P10828); assay: Fluorescence polarization coactivator binding assay; format: biochemical
Chain of TRβ-LBD (P10828 217-461 limits assumed): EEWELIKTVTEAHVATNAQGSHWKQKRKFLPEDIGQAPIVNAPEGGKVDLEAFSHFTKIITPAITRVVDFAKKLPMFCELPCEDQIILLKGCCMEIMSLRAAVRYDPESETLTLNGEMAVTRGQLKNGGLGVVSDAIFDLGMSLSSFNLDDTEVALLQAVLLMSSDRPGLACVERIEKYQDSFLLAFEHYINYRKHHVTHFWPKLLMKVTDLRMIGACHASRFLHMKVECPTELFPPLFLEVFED
Method in brief: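 TRβ-LBD used at 0.8 μM, with 7 nM Texas Red-SRC2–2 peptide and 1 μM triiodothyronine. Incubated 3 h at room temperature; fluorescence polarization measured at Ex/Em 595/615 nm. Two independent experiments in quadruplicate.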

[19] = subcutaneous administration; cited from earlier work
[20] = tested on: HEK293 cells; assay: Viability assay, CellTiter-Glo; format: cell-based; conditions: HEK293, 18 h exposure
Method in brief: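 HEK293 cells transfected and dosed as in the VDR transcription assay. After 18 h at 37 °C, 5% CO2, CellTiter-Glo luminescence measured (intracellular ATP). Eight measurements per concentration, averaged with SEM. LD50 derived by non-linear regression.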

[21] = molecular target: TRα-LBD (Homo sapiens, UniProt P10827); assay: Fluorescence polarization coactivator binding assay; format: biochemical
Chain of TRα-LBD (P10827 148-410 isoform P10827-2 limits assumed): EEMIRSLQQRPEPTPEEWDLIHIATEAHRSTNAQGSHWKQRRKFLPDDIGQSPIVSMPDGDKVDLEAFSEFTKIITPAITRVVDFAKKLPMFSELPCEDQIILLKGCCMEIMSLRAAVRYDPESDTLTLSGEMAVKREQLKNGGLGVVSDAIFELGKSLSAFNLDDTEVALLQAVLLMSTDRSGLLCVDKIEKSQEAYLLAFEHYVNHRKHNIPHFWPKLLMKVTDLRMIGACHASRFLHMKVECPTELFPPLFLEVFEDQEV
Method in brief: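 FP coactivator binding with TRα-LBD (1 μM), Texas Red-labelled SRC2–2 (7 nM) and triiodothyronine (100 nM). Incubated 3 h at room temperature; polarization read at 595/615 nm (Ex/Em). Two independent experiments, quadruplicate wells.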

[22] = molecular target: ERβ-LBD (Homo sapiens, UniProt Q92731); assay: Fluorescence polarization coactivator binding assay; format: biochemical
Chain of ERβ-LBD (Q92731 264-498 limits assumed, species assumed): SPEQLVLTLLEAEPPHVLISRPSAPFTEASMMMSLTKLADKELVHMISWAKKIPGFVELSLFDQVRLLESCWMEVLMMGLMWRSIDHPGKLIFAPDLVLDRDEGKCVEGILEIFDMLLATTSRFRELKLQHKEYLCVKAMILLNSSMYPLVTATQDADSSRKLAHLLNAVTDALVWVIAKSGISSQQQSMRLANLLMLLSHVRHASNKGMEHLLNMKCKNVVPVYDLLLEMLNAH
Method in brief: (§2)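 For ERα and ERβ, 1 μM LBD was mixed with 7 nM Texas Red-SRC2–2 coactivator peptide and 100 nM estradiol. After 3 h at room temperature, fluorescence polarization was read at Ex/Em 595/615 nm. Two independent experiments in quadruplicate.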

[23] = tested on: IL-1β; assay: RT-PCR of IL-1β in IFNγ/LPS-activated RAW264.7 macrophages; format: cell-based, mouse; conditions: INFγ/LPS activated RAW264.7, CTA 5 and 20 μM
[24] = molecular target: T1, VDR; assay: VDR transcription assay in the presence of 100 nM 1,25; format: cell-based
[25] = molecular target: ERα-LBD (Homo sapiens, UniProt P03372); assay: Fluorescence polarization coactivator binding assay; format: biochemical
Chain of ERα-LBD (P03372 311-547 limits assumed, species assumed): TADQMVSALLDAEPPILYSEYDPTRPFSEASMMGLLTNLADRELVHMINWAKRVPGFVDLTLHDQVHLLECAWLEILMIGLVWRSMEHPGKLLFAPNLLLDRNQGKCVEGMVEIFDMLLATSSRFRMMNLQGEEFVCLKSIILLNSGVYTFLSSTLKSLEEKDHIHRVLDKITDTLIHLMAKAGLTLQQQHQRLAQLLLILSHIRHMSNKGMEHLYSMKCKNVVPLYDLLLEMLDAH
Method in brief: as §2

[26] = molecular target: T2, Danio Rerio vitamin D receptor ligand binding domain (Danio rerio, UniProt Q9PTN2 156-453); assay: crystal structure
T2 sequence (looked up): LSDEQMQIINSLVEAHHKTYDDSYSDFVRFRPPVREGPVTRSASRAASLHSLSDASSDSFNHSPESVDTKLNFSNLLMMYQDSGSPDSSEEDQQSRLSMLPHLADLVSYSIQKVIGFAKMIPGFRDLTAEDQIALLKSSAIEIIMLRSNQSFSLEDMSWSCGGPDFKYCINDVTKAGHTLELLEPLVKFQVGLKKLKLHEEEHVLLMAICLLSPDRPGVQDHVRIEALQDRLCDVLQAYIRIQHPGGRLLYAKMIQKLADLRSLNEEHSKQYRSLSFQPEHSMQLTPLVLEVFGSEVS

C=C1/C(=C\C=C2/CCC[C@]3(C)[C@@H]([C@H](C)CCCC(C)(C)O)CC[C@@H]23)C[C@@H](O)C[C@@H]1O [1,25(OH)2D3, 1α,25-dihydroxyvitamin D3, reference compound]
production of NO in comparison to vehicle [1]: reduced the production of NO | IL-1β protein (HTRF) [2]: Reduced IL-1β protein

C=C1/C(=C\C=C2/CCC[C@]3(C)[C@@H]([C@H](C)CC(=O)O)CC[C@@H]23)C[C@@H](O)C[C@@H]1O [CTA, (R)-3-((1R,3aS,7aR,E)-4-((Z)-2-((3S,5R)-3,5-dihydroxy-2-methylenecyclohexylidene)ethylidene)-7a-methyloctahydro-1H-inden-1-yl)butanoic acid]
activation of farnesoid X receptor [3]: not activated | CYP24A1 upregulation in DU145 cells [4]: 9 fold | expression of CYP24A1 in the presence of 1,25(OH)2D3 ([5]; Caco2, 18 h, co-treatment with 1,25(OH)2D3): strongly induced | CYP24A1 upregulation compared to lithocholic acid at 10 μM ([5]; intestinal cells (Caco2), CTA at 10 μM): 100 fold | activation of retinoid X receptor [6]: not activated | activation of liver X receptor α [7]: not activated | activation of peroxisome proliferator-activated receptor [8]: not activated | activation of liver X receptor β [9]: not activated | activation of retinoic acid receptor [10]: not activated | production of NO in comparison to vehicle [1]: significant reduction | induction of CAR-coactivator interactions [11]: did not bind to PXR or induce CAR-coactivator interactions | level of activation of gene expression in comparison to 100 nM 1,25(OH)2D3 [12]: 30% | recruitment of SRC-1 to VDR LBD [13]: induces recruitment of SRC-1 | binding to PXR [14]: did not bind | iNOS gene transcription (RT-PCR) [15]: reduction of gene transcription was observed | activation of androgen receptor [16]: not activated | cytotoxic effects (luminescence viability assay) [17]: absence of any cytotoxic effects | activation of thyroid receptor TRβ [18]: not activated | antirachitic activity [19]: antirachitic activity | IL-1β protein (HTRF) [2]: Reduced IL-1β protein | LD50 (Cell-titer Glo viability) [20]: 96.0 µM | activation of thyroid receptor TRα [21]: not activated | activation of estrogen receptor ERβ [22]: not activated | IL-1β gene transcription (RT-PCR) [23]: reduction of gene transcription was observed | IC50 [24]: 72.2 µM | activation of estrogen receptor ERα [25]: not activated

C=C1/C(=C\C=C2/CCC[C@]3(C)[C@@H]([C@H](C)CC(=O)OC)CC[C@@H]23)C[C@@H](O)C[C@@H]1O [CTA-ME, Methyl (R)-3-((1R,3aS,7aR,E)-4-((Z)-2-((3S,5R)-3,5-dihydroxy-2-methylenecyclohexylidene)ethylidene)-7a-methyloctahydro-1H-inden-1-yl)butanoate]
level of activation of gene expression in comparison to 100 nM 1,25(OH)2D3 [12]: 30% | antirachitic activity [19]: antirachitic activity | LD50 (Cell-titer Glo viability) [20]: 13.9 µM | IC50 [24]: 8.16 µM

NHPMLMNLLKDN [coactivator MED1 NR2 peptide]
binding result [26]: binds
